Test results reported in ChEMBL document CHEMBL4177566, “Rational design, synthesis and preliminary antitumor activity evaluation of a chlorambucil derivative with potent DNA/HDAC dual-targeting inhibitory activity” (Bioorg Med Chem Lett, 2017).
Activity calls are given as the source filed them. The calls are words filed in the database; no cut-off is given here.

Columns and labels:
A-375 [1] = test: Cell cycle arrest in human A375 cells assessed as accumulation at G2/M phase at 8 uM after 72 hrs by propidium iodide staining based flow cytometry (reference value: 12.6%); assay type: functional
A-375 [2] = test: Induction of apoptosis in human A375 cells assessed as necrotic cells at 2 uM after 72 hrs by Annexin/propidium iodide staining based flow cytometry (reference value: 1.36%); assay type: functional
HepG2 = test: Antiproliferative activity against human HepG2 cells after 72 hrs by CCK8 assay; assay type: functional, cell-based; conditions: for IC50: HepG2, 72 h
In short: (§1)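 CCK-8 viability read-out on four human cancer lines (HepG2, A549, HCT116, A375) over a range of concentrations. IC50 is the concentration that reduces viability to 50%. Values are means of three experiments.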

A549 = test: Antiproliferative activity against human A549 cells after 72 hrs by CCK8 assay; assay type: functional, cell-based; conditions: for IC50: A549, 72 h; in short: as §1
Histone deacetylase 1 = Histone deacetylase 1 (Homo sapiens, UniProt Q13547); test: Inhibition of recombinant human HDAC1 (482 residues) expressed in baculovirus infected insect cells preincubated with enzyme followed by flour de lys-green substrate addition measured after 1 hr by fluorescence assay
Histone deacetylase 1, sequence (Q13547 whole entry): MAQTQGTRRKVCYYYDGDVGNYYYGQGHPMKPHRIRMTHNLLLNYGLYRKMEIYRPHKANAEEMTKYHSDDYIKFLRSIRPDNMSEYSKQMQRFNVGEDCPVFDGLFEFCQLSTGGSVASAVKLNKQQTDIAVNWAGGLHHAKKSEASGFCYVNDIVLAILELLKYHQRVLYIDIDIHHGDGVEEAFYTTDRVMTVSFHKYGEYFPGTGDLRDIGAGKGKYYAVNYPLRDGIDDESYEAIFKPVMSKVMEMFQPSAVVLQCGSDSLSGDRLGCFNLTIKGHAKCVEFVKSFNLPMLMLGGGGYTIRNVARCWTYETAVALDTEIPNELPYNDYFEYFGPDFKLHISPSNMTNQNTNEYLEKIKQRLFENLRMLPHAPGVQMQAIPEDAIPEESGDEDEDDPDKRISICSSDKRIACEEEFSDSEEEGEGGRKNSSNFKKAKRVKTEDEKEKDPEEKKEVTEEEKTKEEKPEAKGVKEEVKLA

A-375 [3] = test: Induction of apoptosis in human A375 cells assessed as early apoptotic cells at 16 uM after 72 hrs by Annexin/propidium iodide staining based flow cytometry (reference value: 1.62%); assay type: functional
A-375 [4] = test: Anticlonogenic activity against human A375 cells after 7 days by crystal violet staining based assay; assay type: functional, cell-based
HCT-116 = test: Antiproliferative activity against human HCT116 cells after 72 hrs by CCK8 assay; assay type: functional, cell-based; conditions: for IC50: HCT-116, 72 h; in short: as §1
A-375 [5] = test: Induction of apoptosis in human A375 cells assessed as live cells at 16 uM after 72 hrs by Annexin/propidium iodide staining based flow cytometry (reference value: 86.07%); assay type: functional
A-375 [6] = test: Induction of apoptosis in human A375 cells assessed as late apoptotic cells at 8 uM after 72 hrs by Annexin/propidium iodide staining based flow cytometry (reference value: 6.95%); assay type: functional
[7] = target: Histone deacetylase (Homo sapiens) (UniProt Q13547+O15379+Q9UBN7+Q92769+Q9UQL6+Q8WUI4+Q9BY41+Q96DB2+P56524+Q9UKV0+Q969S8); test: Inhibition of HDAC in human HeLa nuclear extract up to 10000 uM preincubated with cells followed by flour de lys-green substrate addition measured after 1 hr by fluorescence assay
A-375 [8] = test: Induction of apoptosis in human A375 cells assessed as necrotic cells at 8 uM after 72 hrs by Annexin/propidium iodide staining based flow cytometry (reference value: 1.36%); assay type: functional
Homo sapiens = species: Homo sapiens; test: Induction of DNA damage in human A375 cells assessed as increase in gammaH2AX level at 16 uM after 48 hrs by high throughput assay relative to control; assay type: cell-based
In short: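 A375 cells were exposed for 48 h at 8 and 16 µM. Histone H2AX phosphorylation (γH2AX, a double-strand-break marker) was detected with the EpiQuik In Situ DNA Damage Assay kit following the maker's protocol. Results are expressed as percent of the untreated control, as mean ± SD (n=3), with a t-test for significance.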

A-375 [9] = test: Induction of apoptosis in human A375 cells assessed as live cells at 2 uM after 72 hrs by Annexin/propidium iodide staining based flow cytometry (reference value: 86.07%); assay type: functional
Histone deacetylase 2 = Histone deacetylase 2 (Homo sapiens, UniProt Q92769); test: Inhibition of recombinant human HDAC2 preincubated with enzyme followed by flour de lys-green substrate addition measured after 1 hr by fluorescence assay
Histone deacetylase 2, sequence (Q92769 whole entry): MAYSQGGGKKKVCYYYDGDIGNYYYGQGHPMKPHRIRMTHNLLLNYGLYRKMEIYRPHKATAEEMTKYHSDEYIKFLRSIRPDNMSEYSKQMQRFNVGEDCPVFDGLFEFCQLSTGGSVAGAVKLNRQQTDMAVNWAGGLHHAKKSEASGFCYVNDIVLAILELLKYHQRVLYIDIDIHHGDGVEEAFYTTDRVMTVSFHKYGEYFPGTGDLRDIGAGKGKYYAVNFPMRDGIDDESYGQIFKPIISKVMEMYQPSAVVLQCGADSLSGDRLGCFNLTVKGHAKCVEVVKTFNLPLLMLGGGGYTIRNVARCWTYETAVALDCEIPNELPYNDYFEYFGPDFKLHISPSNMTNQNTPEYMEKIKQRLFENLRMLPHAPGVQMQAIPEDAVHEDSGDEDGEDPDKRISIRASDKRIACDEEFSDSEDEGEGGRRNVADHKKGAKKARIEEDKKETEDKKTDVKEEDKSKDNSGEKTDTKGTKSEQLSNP

A-375 [10] = test: Induction of apoptosis in human A375 cells assessed as necrotic cells at 16 uM after 72 hrs by Annexin/propidium iodide staining based flow cytometry (reference value: 1.36%); assay type: functional
[11] = target: T1, Protein deacetylase HDAC6 (Homo sapiens, UniProt Q9UBN7); test: Inhibition of recombinant human His-tagged HDAC6 expressed in baculovirus infected insect cells preincubated with enzyme followed by flour de lys-green substrate addition measured after 1 hr by fluorescence assay
T1 sequence (Q9UBN7 whole entry): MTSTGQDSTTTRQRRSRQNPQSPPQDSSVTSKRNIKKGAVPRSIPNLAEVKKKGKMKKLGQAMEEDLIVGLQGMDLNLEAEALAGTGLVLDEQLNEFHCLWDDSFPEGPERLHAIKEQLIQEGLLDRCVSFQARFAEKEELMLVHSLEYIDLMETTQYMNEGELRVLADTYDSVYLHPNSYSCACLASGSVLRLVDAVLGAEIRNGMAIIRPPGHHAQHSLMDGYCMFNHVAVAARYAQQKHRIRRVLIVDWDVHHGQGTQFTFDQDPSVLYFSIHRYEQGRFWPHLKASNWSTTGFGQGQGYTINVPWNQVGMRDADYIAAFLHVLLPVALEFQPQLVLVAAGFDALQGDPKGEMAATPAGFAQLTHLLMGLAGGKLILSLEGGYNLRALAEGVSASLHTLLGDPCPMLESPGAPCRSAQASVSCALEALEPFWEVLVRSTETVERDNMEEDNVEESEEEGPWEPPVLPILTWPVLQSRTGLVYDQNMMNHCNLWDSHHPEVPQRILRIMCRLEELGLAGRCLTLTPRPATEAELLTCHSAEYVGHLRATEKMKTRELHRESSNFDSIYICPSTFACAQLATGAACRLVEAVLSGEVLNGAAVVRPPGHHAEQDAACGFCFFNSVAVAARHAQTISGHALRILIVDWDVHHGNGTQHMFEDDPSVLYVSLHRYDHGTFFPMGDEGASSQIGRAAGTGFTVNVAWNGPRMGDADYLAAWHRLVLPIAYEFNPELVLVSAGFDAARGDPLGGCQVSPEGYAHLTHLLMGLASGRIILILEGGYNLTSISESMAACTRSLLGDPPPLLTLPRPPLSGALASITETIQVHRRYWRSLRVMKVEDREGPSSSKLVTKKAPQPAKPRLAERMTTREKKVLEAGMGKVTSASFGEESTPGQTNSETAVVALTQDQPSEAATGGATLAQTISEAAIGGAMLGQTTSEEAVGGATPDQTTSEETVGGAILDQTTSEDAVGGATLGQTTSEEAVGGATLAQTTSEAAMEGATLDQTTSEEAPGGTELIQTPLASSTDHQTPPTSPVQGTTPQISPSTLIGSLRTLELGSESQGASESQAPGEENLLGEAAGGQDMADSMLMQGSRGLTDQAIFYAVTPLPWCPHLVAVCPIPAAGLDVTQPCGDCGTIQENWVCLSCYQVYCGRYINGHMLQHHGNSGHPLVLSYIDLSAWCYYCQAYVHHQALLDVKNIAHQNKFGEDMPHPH

A-375 [12] = test: Cell cycle arrest in human A375 cells assessed as accumulation at G0/G1 phase at 8 uM after 72 hrs by propidium iodide staining based flow cytometry (reference value: 83.6%); assay type: functional
A-375 [13] = test: Induction of apoptosis in human A375 cells assessed as late apoptotic cells at 2 uM after 72 hrs by Annexin/propidium iodide staining based flow cytometry (reference value: 6.95%); assay type: functional
A-375 [14] = test: Antiproliferative activity against human A375 cells after 72 hrs by CCK8 assay; assay type: functional, cell-based; conditions: for IC50: A-375, 72 h; in short: as §1
A-375 [15] = test: Induction of apoptosis in human A375 cells assessed as live cells at 8 uM after 72 hrs by Annexin/propidium iodide staining based flow cytometry (reference value: 86.07%); assay type: functional
A-375 [16] = test: Induction of apoptosis in human A375 cells assessed as early apoptotic cells at 8 uM after 72 hrs by Annexin/propidium iodide staining based flow cytometry (reference value: 1.62%); assay type: functional
A-375 [17] = test: Cell cycle arrest in human A375 cells assessed as accumulation at S phase at 8 uM after 72 hrs by propidium iodide staining based flow cytometry (reference value: 3.8%); assay type: functional
A-375 [18] = test: Induction of apoptosis in human A375 cells after 72 hrs by Annexin/propidium iodide staining based flow cytometry; assay type: functional, cell-based
A-375 [19] = test: Induction of apoptosis in human A375 cells assessed as early apoptotic cells at 2 uM after 72 hrs by Annexin/propidium iodide staining based flow cytometry (reference value: 1.62%); assay type: functional
A-375 [20] = test: Induction of apoptosis in human A375 cells assessed as late apoptotic cells at 16 uM after 72 hrs by Annexin/propidium iodide staining based flow cytometry (reference value: 6.95%); assay type: functional
A-375 [21] = test: Anticlonogenic activity against human A375 cells at 2 to 16 uM after 7 days by crystal violet staining based assay; assay type: functional, cell-based

Row | Compound | Activity (A-375 [1]) [%] | Activity (A-375 [2]) [%] | IC50 (HepG2) [µM] | IC50 (A549) [µM] | Activity (A-375 [3]) [%] | IC50 (HCT-116) [µM] | Activity (A-375 [5]) [%] | Activity (A-375 [6]) [%] | Activity (A-375 [8]) [%] | Activity (Homo sapiens) [%] | Activity (A-375 [9]) [%] | Activity (A-375 [10]) [%] | Activity (A-375 [12]) [%] | Activity (A-375 [13]) [%] | IC50 (A-375 [14]) [µM] | Activity (A-375 [15]) [%] | Activity (A-375 [16]) [%] | Activity (A-375 [17]) [%] | Activity (A-375 [19]) [%] | Activity (A-375 [20]) [%] | also measured
1 | O=C(CCCCCCC(=O)Nc1ccc(N(CCCl)CCCl)cc1)NO | 66.5 | 2.07 | 6.1 | 4.4 | 13.29 | 3.2 | 30.42 | 29.95 | 3.27 | 224 | 84.36 | 2.75 | 27.7 | 10.26 | 6.2 | 50.76 | 16.02 | 5.8 | 3.31 | 53.54 | Activity (HepG2): Dose-dependent effect; Activity (A549): Dose-dependent effect; IC50 (Histone deacetylase 1): 0.27 µM; Activity (A-375 [4]): Dose-dependent effect; Activity (HCT-116): Dose-dependent effect; inhibition [7]: Active; IC50 (Histone deacetylase 2): 0.24 µM; IC50 [11]: 0.62 µM; Activity (A-375 [14]): Dose-dependent effect; Activity (A-375 [18]): Dose-dependent effect
2 | O=C(O)CCCc1ccc(N(CCCl)CCCl)cc1 [CHLORAMBUCIL] | 47.6 | 1.36 | 112 | 22.2 | 4.21 | 57.6 | 71.14 | 8.41 | 2.34 | 129 | 90.07 | 6.44 | 47 | 6.95 | 69.2 | 87.14 | 2.11 | 5.4 | 1.62 | 18.21 | Activity (A-375 [21]): Active
